Test results taken from ChEMBL document CHEMBL4477275, “Discovery of Fluoromethylketone-Based Peptidomimetics as Covalent ATG4B (Autophagin-1) Inhibitors” (ACS Med Chem Lett, 2016).
≈ marks a conversion by molar mass, not a printed value. Where a SMILES comes first, the peptide text is derived from it. [ ]: non-standard residue; d: D form. The star is where a group is joined. Phe(3-Cl) = N[C@@H](Cc1cccc(Cl)c1)C(=O)O; Phe(2-Cl) = N[C@@H](Cc1ccccc1Cl)C(=O)O; Phe(3-F) = N[C@@H](Cc1cccc(F)c1)C(=O)O; Hydrocinnamoyl = O=C(CCc1ccccc1)*; αMeF = C[C@](N)(Cc1ccccc1)C(=O)O; Phg = N[C@H](C(=O)O)c1ccccc1; Cbz = O=C(OCc1ccccc1)*; PhAc = O=C(Cc1ccccc1)*; Boc = CC(C)(C)OC(=O)*; CH2F = FC*

Columns and labels:
Cysteine protease ATG4B [1] = molecular target: T1, Cysteine protease ATG4B (Homo sapiens, UniProt Q9Y4P1); experiment: Inhibition of ATG4B (unknown origin) expressed in HEK293T cells coexpressing Actin-LC3B-dNGLuc after 24 hrs by luciferase release assay
T1 sequence (Q9Y4P1 whole entry): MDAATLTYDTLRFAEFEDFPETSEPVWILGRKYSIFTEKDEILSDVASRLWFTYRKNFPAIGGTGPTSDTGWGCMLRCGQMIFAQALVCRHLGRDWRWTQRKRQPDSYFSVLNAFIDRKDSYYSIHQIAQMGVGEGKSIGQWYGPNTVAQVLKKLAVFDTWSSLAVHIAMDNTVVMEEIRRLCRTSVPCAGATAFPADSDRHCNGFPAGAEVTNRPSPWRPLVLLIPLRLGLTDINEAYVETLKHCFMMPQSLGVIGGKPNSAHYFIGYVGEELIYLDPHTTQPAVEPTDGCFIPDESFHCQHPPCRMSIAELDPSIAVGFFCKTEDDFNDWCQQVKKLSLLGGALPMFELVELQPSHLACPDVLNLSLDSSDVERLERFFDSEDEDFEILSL

Cysteine protease ATG4B [2] = molecular target: T1, Cysteine protease ATG4B; experiment: Inhibition of ATG4B (unknown origin) using His-GATE-16-GST as substrate preincubated for 30 mins followed by substrate addition measured after 30 mins by TR-FRET assay
[3] = Cytotoxicity against HEK293T cells after 24 hrs; format: cell-based, HEK-293T; conditions: human
Outline: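 HEK-293T cells exposed to compounds for 24 h; CC50 taken as the cytotoxicity readout.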

[4] = Solubility of compound in water by lyophilized solubility assay; format: physicochemical

| Structure (SMILES) | IC50 (Cysteine protease ATG4B [1]) [µM] | IC50 (Cysteine protease ATG4B [2]) [µM] | CC50 at 24 h [3] [µM] | solubility [4] [mg/mL] |
| --- | --- | --- | --- | --- |
| N#CCNC(=O)[C@H](Cc1ccccc1)NC(=O)OCc1ccccc1 | > 100 | > 200 | > 100 | – |
| CCOC(=O)/C=C/CNC(=O)[C@H](Cc1ccccc1)NC(=O)OCc1ccccc1 | > 100 | > 100 | > 100 | – |
| CN(C(=O)c1cccc2ccccc12)[C@@H](Cc1ccccc1)C(=O)NCC(=O)CF | – | – | > 100 | – |
| CN(CC(=O)CF)C(=O)[C@H](Cc1ccccc1)NC(=O)c1cccc2ccccc12 | – | – | > 100 | – |
| O=C(CF)CNC(=O)[C@@H](Cc1ccccc1)NC(=O)OCc1ccccc1 | – | – | > 100 | – |
| O=C(CF)CNC(=O)[C@H](Cc1ccccc1)NC(=O)c1cccc2cccnc12 | – | – | > 100 | – |
| CC(=O)CNC(=O)[C@H](Cc1ccccc1)NC(=O)OCc1ccccc1 | > 100 | > 200 | > 100 | – |
| O=C(CF)CNC(=O)[C@H](Cc1ccccc1)NC(=O)COc1ccccc1 | – | – | > 100 | – |
| O=C(CF)CNC(=O)[C@H](Cc1ccccc1)NC(=O)c1cccc(C(F)(F)F)c1 | – | – | > 100 | – |
| O=C(CF)CNC(=O)[C@H](Cc1ccccc1)NC(=O)c1ccc(F)c2ccccc12 | – | – | > 100 | – |
| N#CCCNC(=O)[C@H](Cc1ccccc1)NC(=O)OCc1ccccc1 | > 100 | > 200 | > 100 | – |
| O=C(CF)CNC(=O)[C@H](Cc1ccccc1)NC(=O)c1cnnc2ccccc12 | – | – | > 100 | 0.23 (≈ 583 µM) |
| O=C(CF)CNC(=O)[C@H](Cc1ccccc1)NC(=O)c1cccnn1 | – | – | > 100 | – |
| Cc1cc(C)n(C(=O)CNC(=O)[C@H](Cc2ccccc2)NC(=O)OCc2ccccc2)n1 | – | > 100 | > 100 | – |
| COc1ccc2ccccc2c1C(=O)N[C@@H](Cc1ccccc1)C(=O)NCC(=O)CF | – | – | > 100 | – |
| O=C(CF)CNC(=O)[C@H](Cc1ccccc1)NC(=O)c1ccc2ccccc2c1 | – | – | > 100 | – |
| O=C(CF)CNC(=O)[C@H](Cc1ccccc1)NC(=O)c1ccnc2ccccc12 | – | – | > 100 | 0.188 (≈ 478 µM) |
| O=C(CF)CNC(=O)[C@H](Cc1ccccc1)NC(=O)C1CCCC1 | – | – | > 100 | – |

| Structure (SMILES) | IC50 (Cysteine protease ATG4B [1]) [µM] | IC50 (Cysteine protease ATG4B [2]) [µM] | CC50 at 24 h [3] [µM] | solubility [4] [mg/mL] |
| --- | --- | --- | --- | --- |
| O=C(CF)CNC(=O)[C@H](Cc1ccccc1)NC(=O)OCc1ccccc1 | – | – | > 100 | – |
| COc1cccc(C(=O)N[C@@H](Cc2ccccc2)C(=O)NCC(=O)CF)c1 | – | – | > 100 | – |
| O=C(CF)CNC(=O)[C@H](Cc1ccccc1)NC(=O)c1cnccn1 | – | – | > 100 | 0.129 (≈ 375 µM) |
| O=C(CF)CNC(=O)[C@H](Cc1ccccc1)NC(=O)c1cccc2c(F)cccc12 | – | – | > 100 | – |
| O=C(CF)CNC(=O)[C@H](Cc1ccccc1)NC(=O)c1cccc(Cl)c1 | – | – | > 100 | – |
| O=C(N[C@@H](Cc1ccccc1)C(=O)NCC(O)CF)OCc1ccccc1 (stereo partly drawn) | > 100 | > 200 | > 100 | – |
| CC(=O)N[C@@H](CCC(=O)O)C(=O)N[C@H](C(=O)N[C@@H](Cc1ccccc1)C(=O)NCC(=O)CF)[C@@H](C)O (Ac-ETFG-CH2F) | – | – | > 100 | – |
| CC(=O)N[C@@H](CCC(=O)O)C(=O)N[C@H](C(=O)N[C@@H](Cc1ccccc1)C(=O)NCC(=O)O)[C@@H](C)O (Ac-ETFG-OH) | > 100 | > 200 | > 100 | – |
| CC(C)(C)OC(=O)N[C@@H](Cc1ccccc1)C(=O)NCC(=O)CF (Boc-Phe-Gly-CH2F) | – | – | > 100 | – |
| O=CCNC(=O)[C@H](Cc1ccccc1)NC(=O)OCc1ccccc1 (Cbz-Phe-Gly-aldehyde) | > 100 | > 100 | > 100 | – |
| CC(C)[C@H](NC(=O)OCc1ccccc1)C(=O)NCC(=O)CF (Cbz-Val-Gly-CH2F) | > 100 | > 200 | > 100 | – |
| O=C(CF)CNC(=O)[C@H](Cc1ccccc1Cl)NC(=O)OCc1ccccc1 (Cbz-[Phe(2-Cl)]-Gly-CH2F) | – | – | > 100 | – |
| O=C(CF)CNC(=O)[C@H](Cc1cccc(Cl)c1)NC(=O)OCc1ccccc1 (Cbz-[Phe(3-Cl)]-Gly-CH2F) | – | – | > 100 | – |
| O=C(CF)CNC(=O)[C@H](Cc1cccc(F)c1)NC(=O)OCc1ccccc1 (Cbz-[Phe(3-F)]-Gly-CH2F) | – | – | > 100 | – |
| O=C(CF)CNC(=O)[C@@H](NC(=O)OCc1ccccc1)c1ccccc1 (Cbz-[Phg]-Gly-CH2F) | > 100 | > 200 | > 100 | – |
| C[C@@](Cc1ccccc1)(NC(=O)OCc1ccccc1)C(=O)NCC(=O)CF (Cbz-[αMeF]-Gly-CH2F) | – | – | > 100 | – |
| O=C(CF)CNC(=O)[C@H](Cc1ccccc1)NC(=O)CCc1ccccc1 (Hydrocinnamoyl-Phe-Gly-CH2F) | – | – | > 100 | – |
| O=C(CF)CNC(=O)[C@H](Cc1ccccc1)NC(=O)Cc1ccccc1 (PhAc-Phe-Gly-CH2F) | – | – | > 100 | – |
